We go through 20 compounds from ChEMBL document CHEMBL1140766, “SAR of a series of anti-HSV-1 acridone derivatives, and a rational acridone-based design of a new anti-HSV-1 3H-benzo[b]pyrazolo[3,4-h]-1,6-naphthyridine series” (Bioorg Med Chem, 2008).

Data set [1] relates to Human alphaherpesvirus 1. Put plainly: Antiviral activity against acyclovir-resistant HSV1 AR29 replication in Vero cells at 50 uM after 72 hrs. The format is functional. The note with it: for inhibition at 50 µM: Human alphaherpesvirus 1, AR29, Vero. An outline of the steps: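 Confluent Vero monolayers (DMEM, 5% FCS, 37 C, 5% CO2) infected with HSV-1 AR-29 at m.o.i. 1, 0.1, 0.01 or 0.001 for 1 h at 37 C. Cells were PBS-washed, then given medium with or without compound at 50 µM. At 72 h, titer was read as TCID50/mL by end-point dilution (Reed–Muench). % inhibition came from treated versus mock-treated infected titers. Acyclovir 50 µM served as control. Duplicates, ≥3 experiments.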

A short description of data set [2]: Cytotoxicity against african green monkey Vero cells assessed as cell viability after 72 hrs by MTT assay. The format is cell-based. Conditions: chlorocebus sabaeus.
Data set [3] deals with Human alphaherpesvirus 1. Put plainly: Antiviral activity against acyclovir-resistant HSV1 AR29 replication in Vero cells after 72 hrs. The format is functional. Conditions: for pEC50: Human alphaherpesvirus 1, AR29, Vero, read-out: ED50 (the source's name).
Data set [4] concerns Human alphaherpesvirus 1. Put plainly: Antiviral activity against acyclovir-resistant HSV1 AR29 replication in Vero cells at >50 uM after 72 hrs. It counts as functional.

Each structure is given as a SMILES string. pEC50: −log10 of the molar value. The source made the active and inactive calls. The calls are words filed in the database; no cut-off is given here. A value given as a limit tells only on which side of the number the result lay.

`Cc1nn(-c2ccccc2)c2ncc3c(Cl)c4cccc(Cl)c4nc3c12` had an inhibition at 50 µM in the data set on Human alphaherpesvirus 1 [1] of 100%.

In the case of `Cc1nn(-c2ccccc2)c2ncc3c(Cl)c4cc(Cl)ccc4nc3c12`, the CC50 at 72 h in data set [2] was 640 µM. In addition, the inhibition at 50 µM with Human alphaherpesvirus 1 [1] came out at 39%.

Take `Cc1ccc2nc3c(cnc4c3cnn4-c3ccccc3)c(Cl)c2c1`: the CC50 at 72 h in data set [2] is 640 µM. The compound also had an inhibition at 50 µM in the data set with Human alphaherpesvirus 1 [1] of 82%.

Regarding `Cc1cccc2c(Cl)c3cnc4c(c(C)nn4-c4ccccc4)c3nc12`, in data set [2], the CC50 at 72 h was determined as 640 µM. The compound also returned an inhibition at 50 µM with Human alphaherpesvirus 1 [1] of 66%.

With `COc1ccc2nc3c(cnc4c3cnn4-c3ccccc3)c(Cl)c2c1`, in data set [2], the CC50 at 72 h is 640 µM. Further, the inhibition at 50 µM in the data set with Human alphaherpesvirus 1 [1] is 68%.

As for `Cc1cc(O)c2c(=O)c3cccc(Cl)c3[nH]c2c1`, in the data set with Human alphaherpesvirus 1 [3], the result was inactive.

Turning to `O=c1c2cc(Cl)ccc2[nH]c2cc(O)cc(O)c12`, in the data set on Human alphaherpesvirus 1 [3], the pEC50 is 4.80.

For `COc1cc(O)c2c(=O)c3cccc(Cl)c3[nH]c2c1`, the Inhibition in the data set on Human alphaherpesvirus 1 [4] is 6%. The pEC50 with Human alphaherpesvirus 1 [3] is less than 4.30.

With `O=c1c2ccccc2[nH]c2c1cnc1c2cnn1-c1ccccc1`, the CC50 at 72 h in data set [2] was 640 µM. For the same compound, in the data set with Human alphaherpesvirus 1 [1], testing at 50 µM gave an inhibition of 74%.

Take `COc1cccc2c(O)c3c(O)cc(O)cc3nc12`: the pEC50 with Human alphaherpesvirus 1 [3] was 5.66.

In the case of `O=c1c2cccc(Cl)c2[nH]c2cc(O)cc(O)c12`, the pEC50 with Human alphaherpesvirus 1 [3] is 5.40.

`Nc1nc2c(ncn2COCCO)c(=O)[nH]1` [ACYCLOVIR]: the 50% cytotoxic concentration (CC50) at 72 h in data set [2] was determined as 126 µM.

For `O=c1c2ccccc2[nH]c2cc(O)cc(O)c12`, the pEC50 in the data set with Human alphaherpesvirus 1 [3] was 4.35.

Turning to `Cc1ccc2nc3c(cnc4c3c(C)nn4-c3ccccc3)c(Cl)c2c1`, the result in the data set on Human alphaherpesvirus 1 [1] was inactive.

Regarding `O=c1c2cccc(Cl)c2[nH]c2cc3ccccc3c(O)c12`, in the data set on Human alphaherpesvirus 1 [3], the result was inactive.

Consider `Cc1cccc2c(O)c3c(O)cc(O)cc3nc12`, for which the pEC50 with Human alphaherpesvirus 1 [3] is 5.10.

`Cc1nn(-c2ccccc2)c2ncc3c(Cl)c4ccccc4nc3c12`: in the data set with Human alphaherpesvirus 1 [1], testing at 50 µM gave an inhibition of 70%.

As for `O=c1c2ccc(Cl)cc2[nH]c2cc(O)cc(O)c12`, in the data set with Human alphaherpesvirus 1 [3], the pEC50 is 5.00.

In the case of `O=c1c2c(O)cc(O)cc2[nH]c2cccc(Cl)c12`, in the data set with Human alphaherpesvirus 1 [3], the pEC50 is 5.00.

Take `Cc1ccc2[nH]c3c(cnc4c3cnn4-c3ccccc3)c(=O)c2c1`: the CC50 at 72 h in data set [2] was determined as 640 µM. Further, testing at 50 µM in the data set on Human alphaherpesvirus 1 [1] gave an inhibition of 92%.
